Converted amounts (≈) assume the structure as drawn.
Key:
WHIM12 tumors = assay: WHIM12 PDX tumor growth; format: in vivo, mouse; settings: WHIM12 (ACSS2 low), 100 mpk daily PO
Method in brief: (§1)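 Female NSG mice, 5–6 weeks old, received subcutaneous PBS:Matrigel grafts: BT474 at 1×10^6 (with a 60-day 17β-estradiol pellet at the neck), MDA-MB-468 at 5×10^6, or WHIM12 PDX cells at 2×10^6. Once tumors established, mice were randomized to daily IP or oral gavage. Arms: vehicle (10% DMSO, 20% solutol, 70% water with 0.5% Tween20) or 100 mg/kg test compound. Calipers thrice weekly; volume (L × W²)/2.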

[1] = Pharmacokinetic analysis in CD-1 mice; format: in vivo, mouse; settings: oral gavage 30 mg/kg, intravenous 2 mg/kg, intraperitoneal 10 mg/kg
Method in brief: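 Formulation: 10% DMSO, 10% Solutol, 80% PBS. Dosing in CD-1 mice based on 28 g average weight. Three mice per time point; trunk blood collected into K2-EDTA and kept on wet ice until centrifugation. Plasma extracted in acetonitrile/water with tolbutamide internal standard, centrifuged, supernatant analysed by LC-MS. Mean ± S.D.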

BT474 cells = assay: Growth of BT474 cells; format: cell-based, human; settings: BT474, 10 μM, 72 hours, H1 conditions, 200 μM sodium acetate
Brpkp110 cells [2] = assay: 13C6-glucose dependent palmitate synthesis in Brpkp110 cells; format: cell-based, mouse; settings: Brpkp110, normoxia, 10% dialyzed FBS
Method in brief: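 Cells grown 4 h under normoxia in SMEM with 10% dialyzed FBS and 5.5 mM uniformly labeled 13C6-glucose. Lipids extracted with methanol/chloroform/PBS and saponified in 0.3 M KOH in 90% methanol at 70°C for 1 h. Fatty acids recovered into hexane and palmitate labeling measured by C18 reverse-phase LC-MS.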

[3] = tested on: BT474, MDA-MB-468, and WHIM12 tumors; assay: Heavy acetate stable isotope tracing in tumors; format: in vivo, mouse
Method in brief: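 Tumor-bearing mice received 2% D3- or 13C2-acetate in drinking water for two days, plus a 2 g/kg IP heavy-acetate bolus 90 min before sacrifice. Tumors excised under anesthesia and flash-frozen. Extraction at 40 mg/mL in methanol/acetonitrile/water (5:3:2) by bead homogenization, cleared twice. Citrate labeling analysed by HILIC LC-MS.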

A7C11 tumors = assay: A7C11 tumor growth in mice; format: in vivo, mouse; settings: A7C11 (ACSS2 low) tumors
Method in brief: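 Parental or CRISPR-Cas9 sgAcss2 cells (lentiviral, blasticidin-selected pools) implanted subcutaneously into 5–6-week-old female NSG mice in PBS:Matrigel: A7C11 at 5×10^5, Brpkp110 at 5×10^5. Calipers read tumors three times weekly. Volume = (L × W²)/2, L being the longer measurement; not blinded.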

[4] = Human liver microsomal stability; format: in vitro ADME; settings: 0.5 μM compound, 0.5 mg/mL microsomes; compared with VY-3-249
Method in brief: (§2)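 Incubations: 0.5 μM compound, 0.5 mg/mL liver microsomes, NADPH-regenerating system, potassium phosphate pH 7.4. Timed aliquots quenched in acetonitrile with internal standard; no-cofactor controls run. LC-MS/MS analyte/internal-standard peak-area ratios. Elimination constant fitted by nonlinear regression; t1/2 from k = 0.693/t1/2. CLint scaled with 48 (mouse) or 39.7 (human) mg protein/g liver. n = 1.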

[5] = tested on: cytosolic AcCoA metabolism (UDP-GlcNAc); assay: 13C2-acetate labeling of UDP-GlcNAc in cells; format: cell-based
Method in brief: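 Cells grown 24 h in serum-like modified Eagle's medium (SMEM) with 0.1 mM uniformly labeled 13C2-acetate. Conditions were normoxia with 10% dialyzed FBS (N10) or 1% O2 hypoxia with 1% dialyzed FBS (H1). Vehicle or test compound present. Cells washed in ice-cold PBS and extracted with methanol/acetonitrile/water (5:3:2) at 4°C for 5 min. Cleared extracts analysed by HILIC LC-MS on a Q Exactive HF-X.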

Brpkp110 cells [6] = assay: 13C2-acetate labeling of palmitate in Brpkp110 cells; format: cell-based, mouse; settings: Brpkp110, N10 and H1, 24 hr, 100 μM 13C2-acetate
Method in brief: (§3)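 Cells labeled 24 h with 100 μM 13C2-acetate in SMEM under N10 (normoxia, 10% dialyzed FBS) or H1 (1% O2, 1% dialyzed FBS). Vehicle or test compound present; for BT474 in H1, a 10-fold dilution series. Lipids extracted with methanol/chloroform/PBS, saponified in 0.3 M KOH/90% methanol at 70°C for 1 h, then hexane-extracted. Palmitate labeling read by C18 reverse-phase LC-MS. n = 3, mean ± S.D.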

[7] = Mouse liver microsomal stability; format: in vitro ADME; settings: 0.5 μM compound, 0.5 mg/mL microsomes; compared with VY-3-249
Method in brief: as §2

[8] = Body weight in tumor xenograft studies; format: in vivo, mouse; settings: 100 mg/kg daily IP or oral gavage vs vehicle
Method in brief: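 Female NSG mice, 5–6 weeks old, carried subcutaneous tumours in PBS:Matrigel (BT474 with a 17β-estradiol pellet; MDA-MB-468, WHIM12, A7C11, Brpkp110) or BT474 mammary fat-pad orthografts. After tumour establishment, mice were randomized and dosed daily by IP injection or oral gavage. Groups received vehicle (10% DMSO, 20% solutol, 70% water containing 0.5% Tween20) or test compound at 100 mg/kg.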

A7C11 cells = assay: 13C2-acetate labeling of palmitate in A7C11 cells; format: cell-based, mouse; settings: A7C11, N10 and H1, 24 hr, 100 μM 13C2-acetate
Method in brief: as §3

Water solubility in PBS = format: physicochemical; settings: PBS buffer, pH 7.4
Method in brief: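 10 mg test compound in 1 mL PBS pH 7.4, sonicated 30 min, vortexed 30 min at low speed, then left 16–24 h at room temperature. Filtered (0.22 μm) and 10-fold serially diluted in triplicate in ACN:water (1:1). Internal standard added; LC-MS/MS quantitation against a five-standard calibration curve.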

BT474 tumors = assay: BT474 tumor xenograft growth; format: in vivo, mouse; settings: BT474, 100 mpk daily IP
Method in brief: as §1

SMILES: CCn1c(C(O)(c2ccccc2)c2ccccc2)nc2ccc(C(=O)NC[C@@H](C)O)cc21 [VY-3-135, (R)-1-ethyl-2-(hydroxydiphenylmethyl)-N-(2-hydroxypropyl)-1H-benzo[d]imidazole-6-carboxamide]
- tumor growth (WHIM12 tumors): mostly ineffective
- absorption [1]: completely absorbed by all routes of administration
- exposure [1]: good exposure
- cell growth (BT474 cells): modest growth inhibition
- 13C6-glucose dependent palmitate synthesis (Brpkp110 cells [2]): did not affect
- D3-acetate labeling of citrate in MDA-MB-468 tumors ([3]; MDA-MB-468 tumors): increase in D3-acetate labeling of citrate
- D3-acetate or 13C2-acetate labeling of citrate in tumors ([3]; readout of ACSS1): did not observe any inhibitory effect
- tumor growth (A7C11 tumors): but not WHIM12 and A7C11 tumors
- stability in human liver microsomal assay [4]: superior stability
- incorporation of 13C2-acetate into UDP-GlcNAc [5]: blocked incorporation
- acetate dependent labeling of palmitate by 13C2-acetate (Brpkp110 cells [6]): efficiently blocked
- stability in mouse liver microsomal assay [7]: superior stability
- body weight [8]: No significant differences in body weight
- acetate dependent labeling of palmitate by 13C2-acetate (A7C11 cells): efficiently blocked
- solubility (Water solubility in PBS): 21.7 µM (≈ 9.32 µg/mL)
- tumor regression by the end of the regimen (BT474 tumors; n = 5 mice per group): two of the tumors in VY-3-135 treated group were not palpable by the end of the regimen, with one tumor fully regressing
- tumor growth (BT474 tumors; two weeks of treatment): completely abrogated tumor growth
